Source: PubChem (Johns Hopkins Ion Channel Center)
Kir21 block: inhibitors of mouse Kir2.1 inward-rectifier potassium channel. actives 0.85% (n = 310,000). HEK293-Kir2.1, FluxOR thallium flux fluorescence; hits give low values. AID 1672, 2009. B-score at 10 µM;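 active = fluorescence ratio B-score at or below minus 3 SD of library scores, with starting-brightness B-score within 2 SD, cut at about -4.2 in these data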;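 note: channel flux triggered by added potassium and thallium sulfate stimulus; B-score of peak minus minimum fluorescence over baseline after thallium stimulus; more negative B-score means stronger Kir2.1 block with less thallium influx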
hERG rescue: hERG rescue from dofetilide block, primary screen, cell-based, CHO-hERG, FluxOR thallium flux, dofetilide IC70 | AID 1511, 2009 | dofetilide IC70 present | activation (rescue from dofetilide block), less the hit threshold, % at 10 µM | Voltage-gated inwardly rectifying potassium channel KCNH2 (Homo sapiens), Q12809 | actives 0.51% (n = 310,000);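 active = activation above the mean of controls blocked by dofetilide plus 5 SD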;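 note: thallium influx through hERG after potassium depolarization seen as dye fluorescence rise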
KCNK9 block: KCNK9 potassium channel inhibitors, primary screen, HEK293 cells, thallium flux. Potassium channel subfamily K member 9 (Homo sapiens), Q9NPC2. FluxOR thallium flux fluorescence; hits give low values. B-score at 10 µM. actives 1.2% (n = 310,000);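 active = ratio B-score over 3 SD below the library mean, with starting fluorescence within 5 SD of its mean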;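 note: negative B-score means less thallium flux so channel inhibition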
KCNQ1 pot: potentiators or activators of KCNQ1 channel, primary screen, cell-based, thallium flux, high-throughput | actives 0.35% (n = 310,000) | B-score at 10 µM | AID 2648, 2010 | CHO-K1 KCNQ1, thallium flux FluxOR fluorescence; hits give high values | Potassium voltage-gated channel subfamily KQT member 1 (Homo sapiens), P51787;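 active = fluorescence ratio B-score, a plate-corrected score, at least three library SD, with initial intensity B-score within 5 SD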
Target sequence (P51787 whole entry, looked up): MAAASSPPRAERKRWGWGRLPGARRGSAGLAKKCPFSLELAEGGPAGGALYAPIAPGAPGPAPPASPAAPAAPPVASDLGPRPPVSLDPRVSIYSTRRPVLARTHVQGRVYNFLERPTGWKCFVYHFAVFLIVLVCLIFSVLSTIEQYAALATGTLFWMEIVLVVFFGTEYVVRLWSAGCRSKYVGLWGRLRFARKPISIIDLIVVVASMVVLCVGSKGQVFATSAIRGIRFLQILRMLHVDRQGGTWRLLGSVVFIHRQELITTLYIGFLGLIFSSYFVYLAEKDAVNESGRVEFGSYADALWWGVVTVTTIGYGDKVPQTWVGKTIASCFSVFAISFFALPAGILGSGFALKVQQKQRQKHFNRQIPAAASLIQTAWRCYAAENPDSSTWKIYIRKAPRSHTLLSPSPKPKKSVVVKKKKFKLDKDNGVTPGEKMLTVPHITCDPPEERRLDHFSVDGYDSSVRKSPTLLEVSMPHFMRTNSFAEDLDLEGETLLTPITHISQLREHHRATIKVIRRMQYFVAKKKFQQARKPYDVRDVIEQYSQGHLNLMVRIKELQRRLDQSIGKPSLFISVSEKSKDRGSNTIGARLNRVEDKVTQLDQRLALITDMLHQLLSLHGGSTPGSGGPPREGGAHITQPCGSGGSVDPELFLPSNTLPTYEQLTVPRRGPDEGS
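Assay system: stable KCNQ1 CHO-K1 line; medium: assay buffer, equal DMSO in all wells; timing: 90 min dye loading and 20 min compound exposure, both at room temperature; technique: kinetic FluxOR thallium fluorescence, 10-s 1-Hz baseline, 110-s post-stimulus read; read-out basis: B score of baseline-normalized fluorescence ratio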
KCNK3 inh: human KCNK3 channel inhibitors, primary screen, CHO cells, FluxOR thallium flux, B-score | AID 602410, 2012 | Potassium channel subfamily K member 3 (Homo sapiens), O14649 | actives 0.84% (n = 340,000) | FluxOR fluorescence; hits give low values | B-score at 10 µM;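 active = B-score under library mean minus 4 SD, starting fluorescence ratio at most library mean plus 5 SD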;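 note: more negative B-score means stronger inhibition of thallium flux through KCNK3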
KCNQ1 inh: inhibitors of human KCNQ1 channel, primary screen, cell-based, thallium flux, high-throughput | Potassium voltage-gated channel subfamily KQT member 1 (Homo sapiens), P51787 | CHO-K1 KCNQ1, FluxOR thallium flux fluorescence; hits give high values | B-score at 10 µM | actives 1.3% (n = 310,000) | AID 2642, 2010;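 active = compounds whose thallium flux B-score, printed positive for inhibition, exceeds three library SD while starting fluorescence stays within three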;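 note: channel opened by potassium depolarization with thallium stimulus after 20 min compound exposure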
KCNK3 confirm: retest of human KCNK3 channel inhibitors, confirmation, CHO cells, FluxOR thallium flux, triplicate. ratio percent of control, % at 10 µM. actives 99% (n = 2,400). AID 651638, 2012. shares compounds with KCNK3 inh. FluxOR fluorescence; 0% buffer, 100% carvedilol maximal block;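 active = ratio percent of control, averaged over triplicates, above buffer control mean plus 5 SD, cut at about 64% in these data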;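 note: ratio is the fluorescence rise from min to max over baseline after thallium stimulus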
KCNK3 uninduced: thallium flux inhibition in non-induced cells, primary screen, counter-screen for KCNK3 inhibitor project, cell-based, non-induced KCNK3 line, FluxOR thallium, triplicate. shares compounds with KCNK3 inh. non-induced KCNK3 parental cells; hits give low values. thallium flux ratio (lower = more inhibition) at 10 µM. actives 40% (n = 2,400);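 active = thallium flux ratio, averaged over three wells, more than 5 SD below the buffer control mean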;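 note: host cells are CHO cells without KCNK3 induction; ratio is peak minus trough fluorescence over baseline then normalized to buffer controls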
* hit, by the source's call; i = inactive; . = not tested or not shown. Only some compounds are listed: those with a hit (about 3.8% of all), similar ones and a draw of the others.

SMILES | Kir21 block | hERG rescue | KCNK9 block | KCNQ1 pot | KCNK3 inh | KCNQ1 inh | KCNK3 confirm | KCNK3 uninduced
Cc1cc2oc(=O)cc(CN(C)Cc3cccc(F)c3)c2cc1C | 0.07 | -8.3 | i | i | -8.73* | i | 112.0* | i
O=c1c2cn[nH]c2nc(SCc2c(F)cccc2F)n1-c1ccc(Cl)cc1 | -0.39 | -21.9 | i | i | -9.33* | i | 129.0* | 0.149*
Cc1nn(-c2ccccc2)c(Cl)c1/C=N\NC(=O)c1cncc(Br)c1 | -0.11 | -12.3 | i | i | i | i | . | .
CCOC(=O)N1CCN(C(=O)CSCC(=O)Nc2nc(-c3ccc(-c4ccccc4)cc3)cs2)CC1 | 0.46 | -15.2 | i | i | -10.3* | 6* | 117.0* | 0.147*
CC(C)CCN1C(Nc2ccccc2)=NC[C@@H]1Cc1ccccc1 | -1.73 | -3.0 | i | i | i | i | . | .
COc1ccc(Br)cc1CNC(=O)c1ccc2c(c1)N(C)CCS2 | -1.8 | -14.1 | i | i | -10.3* | i | 106.0* | i
CC[C@@]1(C(=O)OC)N[C@H](CN(C)C(=O)c2ccc(F)cc2)[C@@H]2C(=O)N(Cc3ccccc3)C(=O)[C@@H]21 | . | . | . | . | i | . | . | .
CCn1cnc2sc(-c3ccccc3)cc2c1=O | -1.69 | -7.2 | i | i | i | i | . | .
Cc1noc(-c2ccccc2)c1NC(=O)Nc1ccc(Cl)cc1 | 1.07 | -8.7 | i | i | -10.8* | i | 106.0* | i
CC(C)CN(CC(C)C)C(=O)COn1nnc2ccc(S(=O)(=O)N3CCOCC3)cc21 | . | . | . | . | i | . | . | .
CC1(C)Oc2ccc3ccc(=O)oc3c2/C(=C/N)C1=O | -0.7 | -1.4 | i | i | i | i | . | .
COc1ccc(CCNC(=O)CCCOc2cc(=O)n(C)c3ccccc23)cc1OC | 0.61 | -8.7 | i | i | i | i | . | .
CCN(CC)CCCCCCCCOC(=O)c1cc(OC)c(OC)c(OC)c1 | . | . | . | . | i | . | . | .
COc1ccc(OC)c(NC(=O)c2[nH]c(C)c(C(C)=O)c2C)c1 | 0.98 | -12.6 | i | i | i | i | . | .
CN(C)S(=O)(=O)Oc1ccsc1C(=O)Nc1cccc(Cl)c1Cl | -0.07 | -5.6 | i | i | -9.06* | i | 87.7* | i
Cc1cc(C)c2nc(N(CCCN(C)C)C(=O)c3ccc(S(=O)(=O)N4CC(C)OC(C)C4)cc3)sc2c1 (centres undefined) | -1.04 | -8.2 | i | i | i | i | . | .
COCCN(C(=O)COC(=O)c1c(NC(C)=O)sc(C)c1C)c1c(N)n(Cc2ccccc2)c(=O)[nH]c1=O | 2.05 | -14.4 | i | i | -9.39* | i | 97.0* | i
Cc1cc(NC(=O)CSc2nc3c([nH]c4ccccc43)c(=O)n2-c2cccc(C(F)(F)F)c2)no1 | -0.67 | -7.2 | i | i | -10.6* | i | 92.0* | i
COc1ccccc1CN(C)C(=O)c1cnc(C)cn1 | 0.08 | -3.1 | i | i | i | i | . | .
O=C(CSc1ncnc2c1cnn2CCc1ccccc1)Nc1cccc(C(F)(F)F)c1 | -0.06 | -6.3 | i | i | -8.86* | i | 128.7* | 0.114*
CC(=O)Nc1ccccc1OCc1cnc(Cl)s1 | -0.05 | -19.9 | i | i | i | i | . | .
CCCCC(=O)Oc1c(S(=O)(=O)c2ccccc2)c(C)nn1C(C)(C)C | -0.03 | -4.4 | i | i | -9.99* | i | 118.0* | i
O=C(OCC#CCSc1nc2ccccc2o1)c1cc2ccccc2o1 | 2.62 | -8.6 | i | i | -10.8* | i | 104.7* | 0.153*
CCOC(=O)C1=C(COC(=O)C2CC(=O)N(c3ccc(C)cc3)C2)NC(=O)NC1C (centres undefined) | 0.62 | -15.3 | i | i | i | i | . | .
CCN1C(=O)N[C@@H](c2ccccc2)[C@@H](C(=O)OC)[C@H]1C | 0.3 | -2.1 | i | i | i | i | . | .
SMILES | Kir21 block | hERG rescue | KCNK9 block | KCNQ1 pot | KCNK3 inh | KCNQ1 inh | KCNK3 confirm | KCNK3 uninduced
O=C(O)C(=O)/C(=C\c1ccccc1)c1ccc2ccccc2n1 | 0.88 | -11.3 | i | i | i | i | . | .
CCCCOc1ccc(-c2nnn(C(C)(C)C(=O)OC)n2)cc1 | -0.9 | -8.8 | -6.65* | i | -11.3* | i | 96.0* | i
CC1(C)Cc2cccc(OCC(=O)N3CCN(S(=O)(=O)c4ccc(F)cc4)CC3)c2O1 | -0.01 | -12.2 | i | i | i | i | . | .
CC1=C(C(=O)OC(C)C)C(c2ccc(C)o2)C(C(=O)OC(C)C)=C(C)N1 | 0.17 | -10.8 | i | i | -9.42* | i | 113.3* | 0.138*
O=c1c(-c2ccccc2)c(-c2ccccc2)oc2cc(O)cc(O)c12 | -0.81 | -13.9 | i | i | -8.98* | 13* | 112.0* | i
CC(C)N1CCc2c(sc(NC(=O)c3ccc(C(=O)c4ccccc4)cc3)c2C(N)=O)C1 | -0.61 | -29.3 | i | i | i | i | . | .
Cn1c(Oc2ccc(Cl)cc2)c(C=O)c2ccccc21 | 0.01 | -2.9 | i | i | i | i | . | .
CC1CCN(c2ccccc2NC(=O)c2ccc(Br)o2)CC1 | -1.45 | -10.1 | -7.98* | i | -9.02* | i | 125.7* | 0.153*
Cc1ccc(S(=O)(=O)NCCc2cn3nc(C)c(C)nc3n2)cc1C | 0.47 | -6.5 | i | i | i | i | . | .
c1ccc(SCc2cc(-c3ccccc3)no2)cc1 | -0.85 | -8.7 | i | i | -10.2* | i | 99.7* | i
